Data set [1] has as its target T1, MMP2 (Homo sapiens, UniProt P08253).
T1 sequence (P08253 110-660): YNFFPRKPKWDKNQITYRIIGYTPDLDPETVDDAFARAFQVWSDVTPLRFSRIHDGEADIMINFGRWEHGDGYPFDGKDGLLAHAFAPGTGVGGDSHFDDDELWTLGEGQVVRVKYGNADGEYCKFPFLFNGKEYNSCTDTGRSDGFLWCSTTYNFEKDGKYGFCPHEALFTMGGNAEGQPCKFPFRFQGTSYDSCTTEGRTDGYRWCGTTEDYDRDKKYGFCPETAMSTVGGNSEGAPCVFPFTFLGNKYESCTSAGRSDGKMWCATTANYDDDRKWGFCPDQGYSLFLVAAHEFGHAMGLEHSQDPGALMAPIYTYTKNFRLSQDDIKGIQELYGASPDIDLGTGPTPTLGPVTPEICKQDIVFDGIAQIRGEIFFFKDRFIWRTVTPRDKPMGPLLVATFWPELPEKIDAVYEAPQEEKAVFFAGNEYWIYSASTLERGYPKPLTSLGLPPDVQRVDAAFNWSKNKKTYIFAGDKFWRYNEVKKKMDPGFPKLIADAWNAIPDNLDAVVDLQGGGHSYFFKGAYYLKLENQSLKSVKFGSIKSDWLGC
To be noted: cited from earlier work.

Data set [2] concerns WM266-4 cells. Kind of data set: Transwell Matrigel invasion assay. Type of data set: cell-based, human. Put shortly: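 25 × 10^4 WM266-4 cells in suspension were treated with 0.16 or 0.32µM test compound; shMT1-MMP cells got recombinant MMP2 at 25ng/ml. Cells were placed in 8-µm-pore inserts, uncoated or coated with growth-factor-reduced Matrigel, with DMEM plus 5% FBS below. After 24 h, cells on the bottom membrane were fixed in 4% formaldehyde and stained with Coomassie. Stain was extracted in 10% acetic acid and read at […], in triplicate. Invasion % = Matrigel/control insert × 100.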

A further data set concerns other MMPs. Particulars: cited from earlier work.
The conditions of data set [3]: cited from earlier work.
Data set [4] deals with WM266-4 cells. Kind of data set: Scratch migration assay. Type of data set: cell-based, human.
Another data set deals with MT1-MMP (Homo sapiens, UniProt P50281). In words: MT1-MMP activity assay. Particulars: WM266-4 cells, 0.32 µM, overnight. Type of data set: cell-based. Put shortly: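 WM266-4 cells treated overnight with test compound (0.32 µM final). Comparators were a neutralizing antibody (1 μg/ml), recombinant MT1-MMP (0.5 μg/ml) or shMT1-MMP expression. Membranes extracted by three freeze-thaw cycles, sonicated, pelleted (30 min, 13 000 g, 4°C) and resuspended in PBS. Equal protein incubated with fluorogenic substrate Mca-PLGL-Dap(Dnp)-AR-NH2; fluorescence read at Ex/Em […].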

The test system of another data set is melanoma cell lines. In words: Cell proliferation assay. The data set is classed as cell-based, human. Put shortly:
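Crystal violet growth assay. Melanoma cells were kept in DMEM with 10% FCS, 1% glutamine and 1% penicillin-streptomycin. They were seeded at 16,000/cm2 in triplicate and treated with 0.32 µM test compound or DMSO vehicle. shMT1-MMP WM266-4 cells received recombinant MMP2 at 25ng/ml. At each time point cells were fixed in 10% buffered formalin and stained with crystal violet. Growth is expressed relative to controls.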

The subject of the next data set is RAC1. Kind of data set: RAC1 activity assay. Type of data set: cell-based, human. Particulars: WM266-4 cells, 0.32 µM, 24 hours. Put shortly: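 Cells at 70% confluency were serum-starved in DMEM with 0.5% serum for 24 h, then serum-free for a further 24 h. They were lysed in the G-LISA kit buffer. Equal protein amounts were added to Rac1-GTP-binding wells, and active RAC1 was read at OD 490 nm.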

Data set [5] concerns MMP2. Kind of data set: Gelatin zymography of conditioned medium. The data set is classed as cell-based, human. To be noted: WM266-4 cells, 0.32 µM. The method in brief:
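WM266-4 cells were treated with 0.32µM test compound or DMSO, and serum-free conditioned medium was collected. Medium was concentrated on a 30K cutoff device, and 10 μg protein was run on 8% SDS-PAGE containing 2 mg/ml gelatin. Gels were washed in 2.5% Triton X-100, then incubated overnight at 37°C in 50 mM Tris-HCl, 5 mM CaCl2, 0.1% Triton X-100, pH 7.8. Gels were Coomassie R250-stained 45 min, then destained.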

In data set [6] the test system is WM266-4 cells. Kind of data set: Orthotopic melanoma model: WM266-4 cells intradermally in NOD/SCID mice. Type of data set: in vivo. The method in brief: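 Male NOD/SCID mice (5–8 weeks) received 2 × 10^6 luciferase-transduced WM266-4 cells intradermally in dorsal flanks (9 control, 18 treated tumors). Dosing began at about 120 mm3 mean tumor volume: 25 mg/Kg once daily subcutaneously, from 7.5 mg/ml in sterile PBS, filter-sterilized. Tumor volume taken as (w2 × l) × 0.52 and normalized to time 0. Primary tumors resected at day 42. Lung bioluminescence checked twice weekly. Lungs/thymi S100-stained at 30 weeks post-surgery.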

The conditions of data set [7]: cited from earlier work. The source holds these as a separate data set.
The test system of another data set is prostate cancer. Particulars: cited from earlier work.
[8] abbreviates: WM266-4 cells, recombinant MMP2 25ng/ml.

For the molecule “TIMP1: tissue inhibitor of matrix metalloproteinase (TIMP)1”, the “residence time bound to MMP2” value in the data set with MMP2 [1] is recorded as 6.9 min.
Take `Nc1ccc(Oc2ccc(S(=O)(=O)CC3CS3)cc2)cc1` (stereo not shown) [ND-322]: the “invasion capacity of WM266-4 melanoma cells” value in the data set on WM266-4 cells [2] (0.16 and 0.32 µM, 24 hours, dose dependent) is reported as “inhibited significantly”. Also, in the data set on other MMPs, the “inhibition of other MMPs” value is given as “does not inhibit or poorly inhibits”. Also, the “crossing of the blood/brain barrier” value in data set [3] is “cross the blood/brain barrier”. For the same molecule, the “motility (migration) of WM266-4 melanoma cells” value in the data set on WM266-4 cells [4] (0.16 and 0.32 µM, dose dependent) was “inhibited significantly”. Also, the MT1-MMP activity entry on MT1-MMP was “as effective as antibody neutralization and knockdown”. For the same molecule, in the data set on melanoma cell lines (0.32 µM), the “cell growth of several melanoma cell lines” value is “inhibited cell growth”. In addition, the “activity of the small GTPase RAC1” value in the data set on RAC1 is “reduce the activity”. In addition, the “MMP2 activation by gelatin zymography” value in the data set on MMP2 [5] is recorded as “inhibited MMP2 activation”. For the same molecule, the “tumor growth compared to controls” value in the data set on WM266-4 cells [6] (25 mg/Kg/day subcutaneously, NOD/SCID mice) is reported as “reduced tumor growth significantly”. Besides, in the data set on WM266-4 cells [6] (25 mg/Kg/day, NOD/SCID mice), the “body weight over time” value is “maintained their weight” and the tolerability of treatment result was “well tolerated”. Moreover, in the data set with WM266-4 cells [6] (30 weeks post-surgery, control animals 90%), the “mice presenting with tumor cells in the lungs (lung metastasis)” value was 40%. The “tolerability in a model of wound healing” value in data set [7] is recorded as “well tolerated”.
For `O=S(=O)(CC1CS1)c1ccc(Oc2ccccc2)cc1` (stereo not shown) [SB-3CT, reference compound], in [3], the “crossing of the blood/brain barrier” value is “cross the blood/brain barrier”. Besides, the “bone metastasis in a xenograft model of prostate cancer” value with prostate cancer is “effectively prevent bone metastasis”.

B1: recombinant active MMP2: recombinant active MMP2 added to cells at 25ng/ml (protein, UniProt P08253 110-660, looked up)
72 kDa type IV collagenase: T1 sequence (P08253 110-660)
In the case of B1, the “rescue of cell invasion in cells expressing shMT1-MMP” value in the data set with WM266-4 cells [2] (setting [8]) is “rescued”. Also, the “rescue of cell motility in cells expressing shMT1-MMP” value in the data set with WM266-4 cells [4] (WM266-4 cells, recombinant MMP2 25ng/ml, 24 hours) was “rescued”. Besides, the “rescue of cell growth in cells expressing shMT1-MMP” value with melanoma cell lines (setting [8]) is “did not rescue cell growth”.

These data come from article PMC5107128 (Pharmacological research, 2016).
